Compound activity as filed in PubChem BioAssay.
A selection: hits, their analogues and other compounds. The true share with any hit is near 1.5%.
RanGTP-Imp inh = inhibitors of RanGTP-importin-beta interaction, primary screen, biochemical, FRET, CFP-Ran, YFP-importin-beta, homogeneous | cell-free CFP-Ran/YFP-importin-beta FRET ratio | inhibition, % (no concentration beside the values) | AID 2216 | 300,000 tested, 1.1% active;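 active = more than half of the replicate wells show a fall in the fluorescence ratio signal beyond about 16%, limit read from the data, passing the limit was not always enough; inconclusive = exactly half of the replicate wells pass the set limit; inactive = fewer than half of replicates pass the limit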;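 note: 0% = DMSO wells and 100% = Ran loaded with GDP instead of GTP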
Runt-CBFb FRET = inhibitors of human RUNX1 Runt domain binding to CBFb. Q01196+Q13951. Cerulean-Runt/Venus-CBFb FRET ratio 530/480, 1 h. inhibition, % at 20 µM. 220,000 tested, 0.46% active;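 active = inhibition over about 50% at 20 µM in the single-dose screen, limit read from the data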;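 note: 0% = DMSO wells and 100% = excess unlabeled CBFb competitor control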
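Buffer or medium: Tris pH 7.5 buffer with BSA. Assay system: Cerulean-labeled Runt domain protein. Amount: each fluorescent fusion protein 100 nM. Read-out basis: loss of energy transfer signal. Incubation: 1 h compound exposure, room temperature. Probe or stimulus: Venus-CBFb binding partner, 100 nM. Detection: FRET, excitation 422 nm, emission at 530 and 480 nm.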
Runt-SMMHC FRET = Runt domain-CBFb-SMMHC interaction inhibition. Cerulean-Runt/Venus-CBFb-SMMHC FRET ratio 530/480, 1 h. inhibition, % at 20 µM. 220,000 tested, 0.74% active. AID 1434;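 active = mean inhibition across duplicate retests at 20 µM reaching about 50%, limit read from the data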;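 note: 0% = DMSO wells and 100% = wells with excess untagged CBFb-SMMHC; inhibitors lower the FRET ratio by blocking Runt binding to CBFb-SMMHC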
Hck Nef HTS = human Hck-Nef kinase inhibition | P08631 | Recombinant Hck-YEEI plus Nef, Z-Lyte FRET kinase assay | inhibition, % at 20 µM | 220,000 tested, 0.68% active;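 active = Hck-Nef kinase inhibition above about 50%, limit read from the data; inactive = inhibition below that limit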;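 note: 0% = DMSO with Hck plus Nef and 100% = Hck alone without Nef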
Target sequence (P08631 whole entry, looked up): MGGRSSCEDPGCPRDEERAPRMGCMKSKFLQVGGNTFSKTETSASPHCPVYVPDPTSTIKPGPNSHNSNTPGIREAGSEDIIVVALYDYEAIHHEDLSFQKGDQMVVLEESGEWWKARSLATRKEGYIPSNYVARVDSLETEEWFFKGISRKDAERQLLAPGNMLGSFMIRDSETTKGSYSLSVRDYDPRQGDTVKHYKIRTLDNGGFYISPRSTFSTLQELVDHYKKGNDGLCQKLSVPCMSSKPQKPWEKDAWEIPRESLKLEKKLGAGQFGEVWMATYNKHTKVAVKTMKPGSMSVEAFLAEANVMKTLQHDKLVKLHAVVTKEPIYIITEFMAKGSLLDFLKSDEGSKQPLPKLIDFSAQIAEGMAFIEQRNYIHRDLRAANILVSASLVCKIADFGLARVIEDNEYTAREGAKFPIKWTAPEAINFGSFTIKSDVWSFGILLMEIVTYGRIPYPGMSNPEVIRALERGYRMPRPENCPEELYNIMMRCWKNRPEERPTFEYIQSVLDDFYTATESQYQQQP
CaV13 ICDI inh = Primary screen for inhibitors of IQ motif and Ca2+-dependent inactivation inhibitor domain binding in CACNA1D, Förster resonance energy transfer in living cells, …. HEK cells, CFP/YFP FRET ICDI-IQ, plate reader, 10 min; percent FRET-ratio fall versus neutral wells. inhibition, % at 12.3 µM. 340,000 tested, 0.098% active;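 active = mean replicate inhibition of at least 30% and at least 1% of replicates passing that level; inconclusive = only one of the two criteria is met; inactive = neither criterion is met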;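 note: 0% = median of the neutral control wells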
* = called active by the depositor; ? = inconclusive; · = no result given; + = active, no number.

SMILES	RanGTP-Imp inh	Runt-CBFb FRET	Runt-SMMHC FRET	Hck Nef HTS	CaV13 ICDI inh
Cc1ccc(S(=O)(=O)c2cc3c(=O)n4ccccc4nc3n(C3CCCC3)c2=N)cc1	123*	·	·	·	12
Cc1noc(C)c1COc1ccc(C(=O)Nc2nnc(CC(C)C)s2)cc1	·	·	·	·	-8
O=c1c2ccccc2oc2ccc(NCCCN3CCOCC3)cc12	-12	·	·	·	-19
COC(=O)Cc1c(C)c2ccc(OCC(C)=O)c(C)c2oc1=O	0	1	-5	-9	-2
O=C(O)C1CSC(c2ccco2)N1 (centres undefined)	3	2	-5	10	-4
COCCCNC(=O)c1c(N)n(-c2ccc3c(c2)OCO3)c2nc3ccccc3nc12	5	1	9	12	-4
O=C1C2CCC(C2)C1CN1CCOCC1 (centres undefined)	·	·	·	·	-6
Cc1cc(C)c2c(N)c(C(=O)c3cccc(Cl)c3)sc2n1	2	87*	60*	4	-3
COc1ccc(NC(=O)C2C3C=CC(C3)C2C(=O)O)cc1 (centres undefined)	-3	1	0	16	-2
CC(C)CC(C)N1CCC(n2nccc2NC(=O)CCc2ccccc2)CC1 (centres undefined)	4	·	·	·	-2
Cc1cccn2c(=O)c3cc(C(=O)NCc4ccco4)c(=N)n(C4CCCC4)c3nc12	130*	·	·	·	6
CCCCC1C(C#N)=C(C)NC2=C1C(=O)CC(C)(C)C2 (centres undefined)	9	32	69*	25	-3
COc1ccc(/C=C/C(=O)c2ccc(Cl)cc2)c(OC)c1	20*	-2	-6	1	-10
COc1ccc(CCNC(=O)c2ccc(Br)o2)cc1Br	·	·	·	·	-10
Nc1cccc2c1C(=O)N(C(=O)/C=C/c1cccc(F)c1)C2=O	27*	-42	90*	16	-93
Cc1ccc(NC(=S)N2CCN(Cc3ccccc3)CC2)cc1	0	-2	2	25	0
Cc1cc(C)c2oc(C(=O)N3CCN(Cc4ccccc4)CC3)cc(=O)c2c1	-1	·	·	·	-13
CCN1CCCc2cc(CN(CCN3CCOCC3)C(=S)Nc3ccc(OC)c(Cl)c3)ccc21	6	2	4	22	-17
Nc1cccc2c1C(=O)N(c1ccccc1)C2=O	8	·	·	·	+
COCCn1c(SCC(=O)NC2CCCC(C)C2C)nc2ccccc2c1=O (centres undefined)	·	·	·	·	-4
CCCCn1c(=O)nc2n(-c3ccc(OC)cc3)c3ccccc3cc-2c1=O	9	17	27	-10	-5
Cc1cccn2c(=O)c3cc(C(=O)NCc4ccc(F)cc4)c(=N)n(CC4CCCO4)c3nc12 (centres undefined)	185*	·	·	·	7
COc1ccc(C(=O)N2CCCC(C(=O)N3CCN(c4ccccc4)CC3)C2)cc1 (centres undefined)	3	1	4	20	-20
O=C(CCCCl)Oc1ccc2cc(-c3ccc4ccccc4n3)c(=O)oc2c1	102*	19	86*	-4	7
C[C@H](CO)N1C[C@H](C)[C@H](CN(C)C(=O)c2cc(-c3ccccc3)on2)OCc2cnnn2CCCC1=O	·	·	·	·	-11
SMILES	RanGTP-Imp inh	Runt-CBFb FRET	Runt-SMMHC FRET	Hck Nef HTS	CaV13 ICDI inh
CCOC(=O)CC(=O)CSc1nc2c(cc1C#N)CCCCCC2	14	40	50*	·	-4
Cc1ccnc(NC(=O)c2ccc(Cl)c(NC(=O)CCc3ccccc3)c2)c1	24*	0	-2	4	-5
Clc1ccc(-c2cn3nc4c(nc3n2)CCCC4)cc1	70*	12	57	1	18
CC(=O)C1=C(O)C(=O)N(Cc2ccccc2)C1c1ccc(Br)cc1 (centres undefined)	-1	·	·	·	-2
N#CC(c1nc2ccccc2nc1OCCO)S(=O)(=O)c1ccccc1 (centres undefined)	23*	-2	-4	2	-1
CC(C)N1CCc2c(sc(NC(=O)c3ccc(S(=O)(=O)N4CCc5ccccc54)cc3)c2C(N)=O)C1	90*	-14	26	-56	·
CC1CCN(Cc2ccc(NC(=O)CC3Oc4ccccc4NC3=O)cc2)CC1 (centres undefined)	0	0	1	1	52*
COc1cc(/C=N/N=C2/NC(=O)C(CC(=O)O)S2)ccc1OCc1ccc(Cl)cc1 (centres undefined)	7	-2	0	0	-18
